Test results from ChEMBL document CHEMBL1944533, “Synthesis and evaluation of anti-tubercular and antibacterial activities of new 4-(2,6-dichlorobenzyloxy)phenyl thiazole, oxazole and imidazole derivatives. Part 2” (2012).
Values after ≈ are worked out from the molar mass of the structure shown.

Key:
Type in all cases: functional
[1] = test system: Mycobacterium tuberculosis; test: Antitubercular activity against Mycobacterium tuberculosis H37Rv after 16 to 24 hrs by microplate alamar blue assay
In short: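 DMSO stocks (12.8 mM) two-fold diluted in Middlebrook 7H12 medium (7H9 with casitone, palmitic acid, BSA, catalase); final concentrations 128 down to 0.5. H37Rv inoculum 2 × 10⁵ cfu/mL added, 37 °C for 7 days, then Tween 80 plus Alamar Blue, further 16–24 h. Fluorescence ex 530/em 590 nm; MIC = lowest concentration giving ≥90% fluorescence reduction versus replicate bacteria-only controls.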

Streptococcus pneumoniae [2] = test: Antibacterial activity against Streptococcus pneumoniae clinical isolate after 16 to 20 hrs by two fold agar dilution method
In short: (§1)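 Two-fold dilutions of test compounds and reference antibiotics made in molten Mueller-Hinton agar held at 37 °C, final range […]; drug-free medium as control. Plates spot-inoculated with culture containing 10⁴ CFU/mL of each clinical isolate, incubated at 37 °C; MIC read as lowest inhibiting concentration.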

Staphylococcus aureus = test: Antibacterial activity against Staphylococcus aureus clinical isolate after 16 to 20 hrs by two fold agar dilution method; in short: as §1
Streptococcus pneumoniae [3] = test: Antibacterial activity against pencillin-resistant Streptococcus pneumoniae after 16 to 20 hrs by two fold agar dilution method; in short: as §1
Escherichia coli = test: Antibacterial activity against Escherichia coli clinical isolate after 16 to 20 hrs by two fold agar dilution method; in short: as §1

| Compound | MIC [1] [µM] | MIC (Streptococcus pneumoniae [2]) [µM] | MIC (Staphylococcus aureus) [µM] | MIC (Streptococcus pneumoniae [3]) [µM] | MIC (Escherichia coli) [µM] |
| --- | --- | --- | --- | --- | --- |
| NNC(=O)c1ccncc1 [ISONIAZID] | 0.81 (≈ 0.111 µg/mL) | – | – | – | – |
| CCOC(=O)c1nc(-c2ccc(OCc3c(Cl)cccc3Cl)cc2)oc1NC(=O)c1ccc(Cl)cc1 | > 128 | – | – | – | – |
| O=C(Nc1oc(-c2ccc(OCc3c(Cl)cccc3Cl)cc2)nc1C(=O)O)c1ccc(Cl)cc1 | > 128 | – | – | – | – |
| O=C(Nc1nc(-c2ccc(OCc3c(Cl)cccc3Cl)cc2)c(C(=O)O)s1)c1ccc(Cl)cc1Cl | 45.5 (≈ 25.9 µg/mL) | > 128 | > 128 | > 128 | > 128 |
| O=C(Nc1c(C(=O)O)ncn1-c1ccc(OCc2c(Cl)cccc2Cl)cc1)c1ccc(Cl)cc1 | > 128 | – | – | – | – |
| O=C(Nc1nc(-c2ccc(OCc3c(Cl)cccc3Cl)cc2)c(C(=O)O)s1)c1ccccc1 | > 128 | ≤ 0.125 | > 128 | > 128 | > 128 |
| O=C(Nc1nc(-c2ccc(OCc3c(Cl)cccc3Cl)cc2)c(C(=O)O)s1)c1ccc(Cl)cc1 | > 128 | ≤ 0.117 | > 128 | > 128 | > 128 |
| C=CC(=O)Nc1nc(-c2ccc(OCc3c(Cl)cccc3Cl)cc2)c(C(=O)OCC)s1 | 7.2 (≈ 3.44 µg/mL) | ≤ 0.131 | > 128 | > 128 | > 128 |
| CCOC(=O)c1sc(NC(=O)c2ccc(Cl)cc2Cl)nc1-c1ccc(OCc2c(Cl)cccc2Cl)cc1 | 25.4 (≈ 15.1 µg/mL) | > 128 | > 128 | > 128 | > 128 |
| CC1(C)S[C@@H]2[C@H](NC(=O)[C@H](N)c3ccccc3)C(=O)N2[C@H]1C(=O)O [AMPICILLIN] | – | 0.168 (≈ 0.0587 µg/mL) | 2.7 (≈ 0.943 µg/mL) | 10.8 (≈ 3.77 µg/mL) | 10.8 (≈ 3.77 µg/mL) |
| O=[N+]([O-])c1cn2c(n1)OC[C@@H](OCc1ccc(OC(F)(F)F)cc1)C2 [PRETOMANID] | 0.44 (≈ 0.158 µg/mL) | – | – | – | – |
| COc1c(N2C[C@@H]3CCCN[C@@H]3C2)c(F)cc2c(=O)c(C(=O)O)cn(C3CC3)c12 [MOXIFLOXACIN] | 0.5 (≈ 0.201 µg/mL) | – | – | – | – |
| CCOC(=O)c1ncn(-c2ccc(OCc3c(Cl)cccc3Cl)cc2)c1NC(=O)c1ccc(Cl)cc1 | > 128 | – | – | – | – |
| CCOC(=O)c1sc(NC(=O)c2ccc(Cl)cc2)nc1-c1ccc(OCc2c(Cl)cccc2Cl)cc1 | 1 (≈ 0.562 µg/mL) | 7.12 (≈ 4 µg/mL) | > 128 | > 128 | > 128 |
| GENTAMICIN | – | 6.9 | 6.9 | 6.9 | 0.43 |
| CCOC(=O)c1sc(NC(=O)c2ccccc2)nc1-c1ccc(OCc2c(Cl)cccc2Cl)cc1 | 61.2 (≈ 32.3 µg/mL) | ≤ 0.119 | > 128 | > 128 | > 128 |
| CCCC(=O)Nc1nc(-c2ccc(OCc3c(Cl)cccc3Cl)cc2)c(C(=O)OCC)s1 | 60.8 (≈ 30 µg/mL) | ≤ 0.127 | > 128 | > 128 | > 128 |
| CCCC(=O)Nc1nc(-c2ccc(OCc3c(Cl)cccc3Cl)cc2)c(C(=O)O)s1 | > 128 | ≤ 0.134 | > 128 | > 128 | > 128 |
| CCOC(=O)c1sc(NC(=O)c2ccc(OC)cc2)nc1-c1ccc(OCc2c(Cl)cccc2Cl)cc1 | 7.6 (≈ 4.24 µg/mL) | ≤ 0.112 | > 128 | > 128 | > 128 |
| COc1ccc(C(=O)Nc2nc(-c3ccc(OCc4c(Cl)cccc4Cl)cc3)c(C(=O)O)s2)cc1 | > 128 | ≤ 0.118 | > 128 | > 128 | > 128 |
